From ChEMBL document CHEMBL2321839, “Novel limonene and citral based 2,5-disubstituted-1,3,4-oxadiazoles: a natural product coupled approach to semicarbazones for antiepileptic activity” (Bioorg Med Chem Lett, 2013)
Calls of active or inactive are those of the source. The calls are words filed in the database; no cut-off is given here.

Tests used:
[1] = test system: Mus musculus; experiment: Antiepileptic activity in Swiss albino mouse assessed as protection against maximal-electric shock-induced seizures at 300 mg/kg, ip measured after 0.5 hrs; assay type: functional, organism-based; set-up: dose 300 mg/kg
Procedure, shortened: (§1)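 Male Swiss albino mice (18–25 g), compounds given ip at 30, 100 and 300 mg/kg. Seizures induced by maximal electroshock (MES) or subcutaneous pentylenetetrazole (scPTZ). Protection scored at 0.5 and 4.0 h after dosing.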

[2] = test system: Mus musculus; experiment: Antiepileptic activity in ip dosed Swiss albino mouse assessed as protection against maximal-electric shock-induced seizures after 4 hrs; assay type: functional; settings: read-out: MED; procedure, shortened: as §1
[3] = test system: Mus musculus; experiment: Neurotoxicity against Swiss albino mouse by rotarod test at 300 mg/kg, ip after 0.5 hrs; assay type: toxicity, organism-based; set-up: dose 300 mg/kg, route intraperitoneal; settings: in vivo
Procedure, shortened: (§2)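 Acute neurotoxicity tested by rotorod in male Swiss albino mice (18–25 g) given 30, 100 or 300 mg/kg ip. Read at 0.5 and 4.0 h post-dose. Result is the minimal dose causing toxicity in half or more of the animals; a dash means none up to 300 mg/kg.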

[4] = test system: Mus musculus; experiment: Neurotoxicity against ip dosed Swiss albino mouse after 4 hrs by rotarod test; assay type: toxicity, organism-based; settings: in vivo; procedure, shortened: as §2
[5] = test system: Rattus norvegicus; experiment: Antiepileptic activity in Wistar rat assessed as protection against scSTY-induced seizures at 300 mg/kg, ip measured after 4 hrs; assay type: functional, organism-based; set-up: dose 300 mg/kg
Procedure, shortened: (§3)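 Male Wistar rats (100–150 g), compounds given ip at 30, 100 and 300 mg/kg. Seizures induced by subcutaneous strychnine (scSTY). Activity read 0.5 and 4.0 h after dosing. Reported as the minimal dose active in at least half of the animals; a dash means no activity at 300 mg/kg.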

[6] = test system: Rattus norvegicus; experiment: Antiepileptic activity in Wistar rat assessed as protection against scSTY-induced seizures at 300 mg/kg, ip measured after 0.5 hrs; assay type: functional, organism-based; set-up: dose 300 mg/kg; procedure, shortened: as §3
[7] = test system: Mus musculus; experiment: Antiepileptic activity in Swiss albino mouse assessed as protection against scPTZ-induced seizures at 300 mg/kg, ip measured after 4 hrs; assay type: functional, organism-based; set-up: dose 300 mg/kg; procedure, shortened: as §1
[8] = test system: Mus musculus; experiment: Antiepileptic activity in Swiss albino mouse assessed as protection against scPTZ-induced seizures at 300 mg/kg, ip measured after 0.5 hrs; assay type: functional, organism-based; set-up: dose 300 mg/kg; procedure, shortened: as §1
[9] = test system: Mus musculus; experiment: Antiepileptic activity in Swiss albino mouse assessed as protection against maximal-electric shock-induced seizures at 300 mg/kg, ip measured after 4 hrs; assay type: functional, organism-based; set-up: dose 300 mg/kg; procedure, shortened: as §1
[10] = test system: Mus musculus; experiment: Antiepileptic activity in ip dosed Swiss albino mouse assessed as protection against scPTZ-induced seizures after 4 hrs; assay type: functional; settings: read-out: MED; procedure, shortened: as §1
[11] = test system: Mus musculus; experiment: Neurotoxicity against ip dosed Swiss albino mouse after 0.5 hrs by rotarod test; assay type: toxicity, organism-based; settings: in vivo; procedure, shortened: as §2
[12] = test system: Rattus norvegicus; experiment: Antiepileptic activity in ip dosed Wistar rat assessed as protection against scSTY-induced seizures after 4 hrs; assay type: functional; settings: read-out: MED; procedure, shortened: as §3
[13] = test system: Mus musculus; experiment: Neurotoxicity against Swiss albino mouse by rotarod test at 300 mg/kg, ip after 4 hrs; assay type: toxicity, organism-based; set-up: dose 300 mg/kg, route intraperitoneal; settings: in vivo; procedure, shortened: as §2
[14] = test system: Mus musculus; experiment: Antiepileptic activity in ip dosed Swiss albino mouse assessed as protection against maximal-electric shock-induced seizures after 0.5 hrs; assay type: functional; settings: read-out: MED; procedure, shortened: as §1

SMILES | Activity [1] | minimal effective dose [2] [mg/kg] | Activity [3] | MTC [4] [mg/kg] | Activity [5] | Activity [6] | Activity [7] | Activity [8] | Activity [9] | minimal effective dose [10] [mg/kg] | MTC [11] [mg/kg] | minimal effective dose [12] [mg/kg] | Activity [13] | minimal effective dose [14] [mg/kg]
C=C(C)[C@@H]1CC=C(C)/C(=N/NC(=O)Nc2nnc(-c3ccccc3)o2)C1 | inactive | 300 | Non-toxic | 300 | inactive | inactive | inactive | inactive | – | – | – | – | – | –
CC(C)=CC/C=C(/C)C/C=N/NC(=O)Nc1nnc(-c2ccccc2O)o1 | inactive | – | – | – | inactive | inactive | – | inactive | inactive | 300 | 300 | – | – | –
C=C(C)[C@@H]1CC=C(C)/C(=N/NC(=O)Nc2nnc(-c3ccc(OC)cc3)o2)C1 | inactive | 300 | Non-toxic | – | – | inactive | – | inactive | – | 300 | – | 300 | Non-toxic | –
CC(C)=CC/C=C(/C)C/C=N/NC(=O)Nc1nnc(-c2ccc(C)cc2)o1 | inactive | 300 | Non-toxic | 300 | inactive | inactive | inactive | inactive | – | – | – | – | Non-toxic | –
CC(C)=CC/C=C(/C)C/C=N/NC(=O)Nc1nnc(-c2ccc(F)cc2)o1 | inactive | 300 | Non-toxic | – | inactive | inactive | – | inactive | – | 300 | – | – | – | –
C=C(C)[C@@H]1CC=C(C)/C(=N/NC(=O)Nc2nnc(-c3ccc(Cl)cc3)o2)C1 | – | 300 | Non-toxic | – | – | inactive | – | inactive | – | 300 | – | 300 | Non-toxic | 100
C=C(C)[C@@H]1CC=C(C)/C(=N/NC(=O)Nc2nnc(-c3ccc(C)cc3)o2)C1 | inactive | 300 | – | – | inactive | inactive | inactive | inactive | – | – | 300 | – | Non-toxic | –
C=C(C)[C@@H]1CC=C(C)/C(=N/NC(=O)Nc2nnc(-c3cccc(O)c3)o2)C1 | inactive | – | – | – | inactive | inactive | – | inactive | inactive | 300 | 300 | – | Non-toxic | –
CC(C)=CC/C=C(/C)C/C=N/NC(=O)Nc1nnc(-c2ccccc2)o1 | inactive | – | Non-toxic | 300 | inactive | inactive | inactive | inactive | inactive | – | – | – | – | –
COc1ccc(-c2nnc(NC(=O)N/N=C/C/C(C)=C\CC=C(C)C)o2)cc1 | inactive | – | Non-toxic | – | – | inactive | inactive | inactive | inactive | – | – | 300 | Non-toxic | –
CC(C)=CC/C=C(/C)C/C=N/NC(=O)Nc1nnc(-c2ccc(Cl)cc2)o1 | – | 300 | Non-toxic | – | inactive | inactive | inactive | inactive | – | – | – | – | Non-toxic | 100
C=C(C)[C@@H]1CC=C(C)/C(=N/NC(=O)Nc2nnc(-c3ccccc3O)o2)C1 | inactive | 300 | Non-toxic | 300 | inactive | inactive | inactive | inactive | – | – | – | – | – | –
